From ChEMBL document CHEMBL2146377, “Rational design of 4-aryl-1,2,3-triazoles for indoleamine 2,3-dioxygenase 1 inhibition” (J Med Chem, 2012)
Activity calls are given as the source filed them. The rule behind the calls is not given here.

Columns and labels:
[1] = biological target: T1, Indoleamine 2,3-dioxygenase 1 (Homo sapiens, UniProt P14902); experiment: Inhibition of human recombinant N-terminal His-tagged IDO1 (Ala2 to Gly403) overexpressed in Escherichia coli BL21 at pH 6.5 after 60 mins by HPLC analysis
Target sequence in this assay (P14902 whole entry): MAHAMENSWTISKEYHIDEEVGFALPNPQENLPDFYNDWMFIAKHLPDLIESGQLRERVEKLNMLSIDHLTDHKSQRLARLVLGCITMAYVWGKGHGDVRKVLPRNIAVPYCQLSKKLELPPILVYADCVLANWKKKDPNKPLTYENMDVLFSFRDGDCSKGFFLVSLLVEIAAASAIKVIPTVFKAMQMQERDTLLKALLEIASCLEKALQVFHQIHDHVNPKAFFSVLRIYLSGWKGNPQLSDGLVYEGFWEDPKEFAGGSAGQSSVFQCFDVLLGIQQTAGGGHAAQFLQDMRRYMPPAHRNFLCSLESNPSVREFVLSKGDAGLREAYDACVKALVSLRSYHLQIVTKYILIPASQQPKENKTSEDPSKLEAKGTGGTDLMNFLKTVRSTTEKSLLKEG

[2] = biological target: Indoleamine 2,3-dioxygenase 1 (Mus musculus, UniProt P28776); experiment: Inhibition of mouse IDO1 in P815 clone 6 cells by HPLC analysis; assay type: cell-based
Procedure, shortened: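 Murine mastocytoma P815 stably transfected cells were used: P815-mIDO1 clone 6 for mouse IDO1 and P815B-hIDO1 clone 6 for human IDO1. Cells with inhibitor were incubated at 37 °C until under 50% of tryptophan was consumed, as tracked in control wells by pDMAB absorbance at 480 nm. Supernatant was TCA-precipitated, and tryptophan and kynurenine were quantified by C18 HPLC. Values are the mean of ≥2 independent assays.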

[3] = biological target: T1, Indoleamine 2,3-dioxygenase 1; experiment: Inhibition of human IDO1 transfected in mouse P815B clone-6 cells by HPLC analysis; assay type: cell-based
Target sequence in this assay (P14902 whole entry): as above

[4] = biological target: Tryptophan 2,3-dioxygenase (Mus musculus, UniProt P48776); experiment: Inhibition of mouse TDO in P815 clone 12 cells by HPLC analysis; assay type: cell-based
[5] = biological target: Tryptophan 2,3-dioxygenase (Homo sapiens, UniProt P48775); experiment: Inhibition of human TDO transfected in mouse P815B clone 19 cells by HPLC analysis; assay type: cell-based
HepG2 = experiment: Cytotoxicity against human HepG2 cells after 24 hrs by MTS-PMS assay; assay type: functional; conditions: HepG2, 24 h, read-out: LD50 (the source's name)
Procedure, shortened: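 Hep G2 cells (2 × 10⁴ per well) in IMDM with 10% FCS exposed to compound titrated 0.001–100 μM for 24 h at 37 °C; living cells counted by MTS/PMS assay; LD₅₀ reported as mean of at least two independent assays with standard deviation.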

[6] = biological target: T1, Indoleamine 2,3-dioxygenase 1; experiment: Inhibition of human IDO1 transfected in HEK293 clone 6 cells by HPLC analysis; assay type: cell-based
Target sequence in this assay (P14902 whole entry, looked up): as the sequence (P14902 whole entry) above

physchem = conditions: pH 2
[7] = biological target: T1, Indoleamine 2,3-dioxygenase 1; conditions: at 1 mM
Target sequence in this assay (P14902 whole entry, looked up): as the sequence (P14902 whole entry) above

Sequence of Indoleamine 2,3-dioxygenase 1 (Mus musculus, UniProt P28776) (P28776 whole entry): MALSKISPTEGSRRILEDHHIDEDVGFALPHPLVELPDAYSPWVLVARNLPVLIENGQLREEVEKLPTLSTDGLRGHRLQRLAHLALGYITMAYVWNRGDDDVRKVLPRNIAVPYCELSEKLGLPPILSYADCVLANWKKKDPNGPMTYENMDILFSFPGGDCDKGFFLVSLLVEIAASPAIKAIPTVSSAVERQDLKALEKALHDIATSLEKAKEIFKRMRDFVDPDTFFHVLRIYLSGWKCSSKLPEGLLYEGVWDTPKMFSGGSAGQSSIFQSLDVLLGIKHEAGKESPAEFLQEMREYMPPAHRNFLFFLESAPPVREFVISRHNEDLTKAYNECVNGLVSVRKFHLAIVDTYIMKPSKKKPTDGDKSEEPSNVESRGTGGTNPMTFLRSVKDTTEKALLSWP
Sequence of Tryptophan 2,3-dioxygenase (Mus musculus, UniProt P48776) (P48776 whole entry): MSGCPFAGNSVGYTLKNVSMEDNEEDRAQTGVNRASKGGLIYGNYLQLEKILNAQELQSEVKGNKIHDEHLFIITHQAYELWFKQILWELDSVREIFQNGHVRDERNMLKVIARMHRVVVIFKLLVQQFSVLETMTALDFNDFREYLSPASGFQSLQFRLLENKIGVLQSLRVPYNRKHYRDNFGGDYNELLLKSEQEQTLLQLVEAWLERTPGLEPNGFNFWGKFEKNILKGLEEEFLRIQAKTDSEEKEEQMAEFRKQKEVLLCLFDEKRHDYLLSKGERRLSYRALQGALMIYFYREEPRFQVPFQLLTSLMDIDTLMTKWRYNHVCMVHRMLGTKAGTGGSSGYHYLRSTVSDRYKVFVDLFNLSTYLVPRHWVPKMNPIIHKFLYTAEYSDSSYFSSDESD
Sequence of Tryptophan 2,3-dioxygenase (Homo sapiens, UniProt P48775) (P48775 whole entry): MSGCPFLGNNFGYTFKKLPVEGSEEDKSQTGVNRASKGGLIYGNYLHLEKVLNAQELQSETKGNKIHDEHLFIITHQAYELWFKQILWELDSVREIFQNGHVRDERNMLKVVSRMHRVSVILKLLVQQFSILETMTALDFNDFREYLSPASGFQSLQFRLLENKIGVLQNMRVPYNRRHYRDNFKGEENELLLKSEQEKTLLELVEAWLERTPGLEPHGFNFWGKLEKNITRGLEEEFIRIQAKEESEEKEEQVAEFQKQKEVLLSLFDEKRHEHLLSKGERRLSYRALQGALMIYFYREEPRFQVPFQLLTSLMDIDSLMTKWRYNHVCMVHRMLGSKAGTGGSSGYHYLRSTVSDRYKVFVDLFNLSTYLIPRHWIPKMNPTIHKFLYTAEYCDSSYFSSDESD

Row | Structure (SMILES) | IC50 [1] | IC50 [2] | IC50 [3] | IC50 [4] | IC50 [5] | CC50 (HepG2) | inhibition [6] | pKa (physchem) | inhibition [7]
1 | Clc1cccc(-c2c[nH]nn2)c1Cl | 23 µM | 1.7 µM | > 100 µM | > 100 µM | > 100 µM | > 100 µM | Active | 8.06 | 
2 | c1cc(-c2cnn[nH]2)ccn1 | 85 µM |  |  |  |  |  |  | 7.85 | 
3 | Cc1cccc(-c2cnnn2-c2ccccc2)c1 |  |  |  |  |  |  |  |  | inactive
4 | Cc1ccccc1-c1c[nH]nn1 | 39 µM | 1.7 µM | > 100 µM | > 100 µM | > 100 µM | > 100 µM | Active |  | 
5 | c1ccc(-c2cnnn2-c2ccccc2)cc1 |  |  |  |  |  |  |  |  | inactive
6 | Fc1ccc(-c2c[nH]nn2)cc1 | 190 µM | 2.1 µM | > 100 µM | > 100 µM | > 100 µM |  |  |  | 
7 | c1ccc(-c2ccncc2)cc1 |  |  |  |  |  |  |  |  | inactive
8 | c1c[nH]cn1 [IMIDAZOLE] |  |  |  |  |  |  |  | 14.5 | 
9 | Fc1cccc(-c2c[nH]nn2)c1 | 47 µM | 1.1 µM | > 100 µM | > 100 µM | > 100 µM | > 100 µM | Active | 8.38 | 
10 | Brc1cc(-c2c[nH]nn2)ccn1 | 3.3 µM | 0.05 µM | 2.9 µM | > 100 µM | > 100 µM | > 100 µM | Active |  | 
11 | Clc1ccccc1-c1c[nH]nn1 | 32 µM | 1.5 µM | > 100 µM | > 100 µM | > 100 µM |  |  | 8.5 | 
12 | Brc1cccc(-c2c[nH]nn2)c1 | 2 µM | 0.023 µM | 0.94 µM | > 100 µM | > 100 µM | > 100 µM | Active |  | 
13 | Cn1cc(-c2cccc(Cl)c2)nn1 |  |  |  |  |  |  |  |  | inactive
14 | c1ccc(Cc2c[nH]nn2)cc1 |  |  |  |  |  |  |  |  | inactive
15 | Cc1cccc(NC(=O)C(F)(F)F)c1-c1c[nH]nn1 | 3000 µM |  |  |  |  |  |  |  | 
16 | NCCc1ccccc1-c1c[nH]nn1 |  |  |  |  |  |  |  |  | inactive
17 | Fc1ccc2c(/C=C/c3nnn[nH]3)c[nH]c2c1 |  | > 100 µM |  | 17 µM |  | > 100 µM | Active |  | 
18 | Cc1cccc(N)c1-c1c[nH]nn1 | 1200 µM |  |  |  |  |  |  |  | 
19 | CCc1cccc(-c2c[nH]nn2)c1 | 13 µM | 0.03 µM | 1.1 µM | > 100 µM | > 100 µM | > 100 µM | Active |  | 

Row | Structure (SMILES) | IC50 [1] | IC50 [2] | IC50 [3] | IC50 [4] | IC50 [5] | CC50 (HepG2) | inhibition [6] | pKa (physchem) | inhibition [7]
20 | Brc1ccccc1-c1c[nH]nn1 | 6.4 µM | 0.034 µM | 2.6 µM | > 100 µM | > 100 µM |  |  |  | 
21 | FC(F)(F)c1cccc(-c2c[nH]nn2)c1 | 6 µM | 0.07 µM | 9 µM | > 100 µM | > 100 µM | > 100 µM | Active |  | 
22 | Nc1ccccc1-c1c[nH]nn1 | 60 µM | 1.7 µM | > 100 µM | > 100 µM | > 100 µM | > 100 µM | Active |  | 
23 | Cn1cc(-c2ccccc2)nn1 |  |  |  |  |  |  |  |  | inactive
24 | Oc1ccc(Cl)cc1-c1c[nH]nn1 |  | 0.002 µM |  | > 100 µM | > 100 µM | > 100 µM | Active |  | 
25 | Cn1nncc1-c1ccccc1 |  |  |  |  |  |  |  |  | inactive
26 | Cc1cccc(-c2c[nH]nn2)c1 | 22 µM | 0.12 µM | 7 µM | > 100 µM | > 100 µM | > 100 µM | Active |  | 
27 | Clc1ccc(-c2c[nH]nn2)cc1 | 530 µM |  |  |  |  |  |  | 8.46 | 
28 | c1cc(-c2c[nH]cn2)ccn1 | 1800 µM |  |  |  |  |  |  |  | 
29 | Nc1nonc1/C(=N/O)Nc1ccc(F)c(Cl)c1 |  |  |  |  |  | > 100 µM | Active |  | 
30 | CCCCn1cc(-c2ccccc2)nn1 |  |  |  |  |  |  |  |  | inactive
31 | Cn1nncc1-c1cccc(Cl)c1 |  |  |  |  |  |  |  |  | inactive
32 | O=Cc1ccccc1-c1c[nH]nn1 | 1300 µM |  |  |  |  |  |  |  | 
33 | Clc1ccccc1-c1cnn[nH]1 |  |  |  |  |  | > 100 µM | Active |  | 
34 | Cn1ncc(-c2ccccc2)n1 |  |  |  |  |  |  |  |  | inactive
35 | CCCCn1nncc1-c1ccccc1 |  |  |  |  |  |  |  |  | inactive
36 | CCn1ncc(-c2ccccc2)n1 |  |  |  |  |  |  |  |  | inactive
37 | FC(F)(F)c1ccccc1-c1c[nH]nn1 | 650 µM | 20 µM | > 100 µM | > 100 µM | > 100 µM | > 100 µM | Active |  | 
38 | c1ccc(Cn2nncc2-c2ccccc2)cc1 |  |  |  |  |  |  |  |  | inactive
